Experimental data reported in ChEMBL document CHEMBL4699541, “Fragment based drug design and diversity-oriented synthesis of carboxylic acid isosteres” (Bioorg Med Chem, 2020).

Tests used:
Assay type in all cases: physicochemical
[1] = Dissociation constant, pKa of compound measured under acidic conditions by Sirius T3 apparatus based potentiometric titration analysis
[2] = Dissociation constant, pKa of compound in water by Sirius T3 apparatus based potentiometric titration analysis
[3] = Distribution coefficient, logD of compound at pH 3 by Sirius T3 apparatus based potentiometric titration analysis; conditions: octanol/water
[4] = Distribution coefficient, logD of compound at pH 8 by Sirius T3 apparatus based potentiometric titration analysis; conditions: octanol/water
[5] = Octanol/water partition coefficient, logP of compound by Sirius T3 apparatus based potentiometric titration analysis
Procedure, shortened: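 Measured by potentiometric (pH-metric) titration in an immiscible octanol–water biphasic system on a Sirius T3. Run at 25 °C at constant ionic strength (0.15 M KCl), using the pKa values determined earlier on the same instrument. Samples came from 50 mM DMSO stocks.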

[6] = Dissociation constant, pKa of compound in DMSO by Sirius T3 apparatus based potentiometric titration analysis

Row | pKa [1] | pKa [2] | logD [3] | logD [4] | logP [5] | pKa [6] | SMILES
1 | 4.97 | > 12 |  |  |  |  | Cc1cccc(/C(N)=N/O)c1
2 |  | 5.59 | 1.39 | -0.42 | 1.63 |  | Cc1cccc(Cc2noc(O)n2)c1
3 |  |  | 1.07 | -0.96 | 1.51 | 4.73 | Cc1cccc(Cc2nnn[nH]2)c1
4 |  | > 12 |  |  |  |  | Cc1cccc(CC(N)=O)c1
5 |  |  | 1.26 | -0.87 | 2.32 | 2.95 | Cc1cccc(C2=C(O)COC2=O)c1
6 |  |  | 1.1 | -0.95 | 1.75 | 4.07 | Cc1cccc(-c2nnn[nH]2)c1
7 |  | 5.12 | 0.8 | -1.11 | 1.14 |  | Cc1cccc(-c2noc(O)n2)c1
8 |  |  | 0.44 | -1.58 | 0.97 | 4.63 | Cc1cccc(CC(=O)NS(C)(=O)=O)c1
9 |  |  | 1.42 | -0.7 | 2.39 | 3.19 | Cc1cccc(Cc2noc(S)n2)c1
10 |  |  | 1.44 | -0.7 | 2.65 | 2.64 | Cc1cccc(-c2noc(S)n2)c1
11 | 5.27 | > 12 |  |  |  |  | Cc1cccc(C/C(N)=N/O)c1
12 |  | > 12 |  |  |  |  | Cc1cccc(C(N)=O)c1
13 |  |  | 2.02 | 0.42 | 2.15 | 6.35 | Cc1cccc(Cc2nsc(O)n2)c1
14 |  | 3.99 |  |  |  |  | Cc1cccc(C(=O)O)c1
15 |  | 4.13 | 1.35 | -0.7 | 1.98 |  | Cc1cccc(CC(=O)O)c1
16 |  |  | 2.04 | 0.34 | 2.22 | 5.99 | Cc1cccc(-c2nsc(O)n2)c1
